Broadly, the pIC50 is −log10 of the IC50, conventionally taken in molar units.

Five compounds from ChEMBL document CHEMBL4038305, “Benzoxaborole Antimalarial Agents. Part 5. Lead Optimization of Novel Amide Pyrazinyloxy Benzoxaboroles and Identification of a Preclinical Candidate” (J Med Chem, 2017) can be followed below.

Series [1] relates to Plasmodium berghei. As to the kind of experiment: Antimalarial activity against Plasmodium berghei infected in Swiss Webster mouse assessed as mouse survival rate at 200 mg/kg administered once daily via oral gavage for 4 consecutive days beginning 1 hr after infection measured on day 16 post infection relative to control. It counts as functional. In a few lines: (§1)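 P. berghei-infected erythrocytes taken from a previously infected mouse were injected intraperitoneally. Oral dosing, once daily for 4 consecutive days, began 1 h after infection, in polyethylene glycol 300/propylene glycol/water (55/25/20 by weight). Chloroquine at 30 mg/kg was the positive control, with a vehicle-only group. Percent survival was recorded daily from day 4 to day 20.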

Series [2] concerns Rattus norvegicus. Kind of series: Genotoxicity in rat assessed as micronuclei in polychromatic erythrocyte cells in bone marrow at 500 to 2000 mg/kg administered via oral gavage measured after 24 to 48 hrs post dose by micronucleus assay. Format: toxicity, organism-based. The settings on record: in vivo.
Series [3] concerns Plasmodium berghei. Kind of series: Antimalarial activity against Plasmodium berghei infected in Swiss Webster mouse assessed as mouse survival rate at 100 mg/kg administered once daily via oral gavage for 4 consecutive days beginning 1 hr after infection measured on day 16 post infection relative to control. Format: functional. An outline of the steps: (§2)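 Mice given an intraperitoneal injection of P. berghei-infected erythrocytes taken from a previously infected animal. Oral dosing once daily for 4 consecutive days, starting 1 h after infection. Vehicle: polyethylene glycol 300/propylene glycol/water (weight ratio 55/25/20). Percent survival recorded daily from day 4 to day 20. Chloroquine 30 mg/kg and vehicle-only groups served as controls.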

The subject of series [4] is Plasmodium berghei. As to the kind of experiment: Antimalarial activity against Plasmodium berghei infected in Swiss Webster mouse assessed as mouse survival rate at 11 mg/kg administered once daily via oral gavage for 4 consecutive days beginning 1 hr after infection measured on day 14 post infection relative to control. It counts as functional. In a few lines: as §2

In series [5] the test system is Plasmodium berghei. As to the kind of experiment: Antimalarial activity against Plasmodium berghei infected in Swiss Webster mouse assessed as mouse survival rate at 3 mg/kg administered once daily via oral gavage for 4 consecutive days beginning 1 hr after infection measured on day 8 post infection relative to control. It counts as functional. In a few lines:
as §1

For series [6], the system named is Plasmodium berghei. As to the kind of experiment: Antimalarial activity against Plasmodium berghei infected in Swiss Webster mouse assessed as mouse survival rate at 0.3 mg/kg administered once daily via oral gavage for 4 consecutive days beginning 1 hr after infection measured on day 4 post infection relative to control. It counts as functional. An outline of the steps:
as §2

Series [7] concerns Plasmodium berghei. Kind of series: Antimalarial activity against Plasmodium berghei infected in Swiss Webster mouse assessed as mouse survival rate at 3 mg/kg administered once daily via oral gavage for 4 consecutive days beginning 1 hr after infection measured on day 7 post infection relative to control. Format: functional. In a few lines:
as §1

Series [8] concerns Salmonella typhimurium. As to the kind of experiment: Genotoxicity in Salmonella typhimurium TA1535 assessed as number of revertants per plate at 5000 ug/plate in absence of rat liver S9 fraction by Ames test (reference value: 10 +/- 3). Format: toxicity. The settings on record: salmonella enterica subsp. enterica serovar typhimurium. In general terms: The Ames test detects mutagens through reverse mutation in bacteria.

The test system of series [9] is Plasmodium falciparum. Kind of series: Antimalarial activity against intraerythrocytic stage of Plasmodium falciparum assessed as time required to clear 99.9% of initial parasite population at 10 times IC50 preincubated for 24 hrs followed by [3H]-hypoxanthine addition measured after 24 hrs by scintillation counting method. Format: functional. An outline of the steps:
(§3)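 In vitro P. falciparum parasite reduction ratio assay run at 10×, 30× and 100× IC50. Derived parameters: lag phase (time to maximal killing), PRR (parasites killed per life cycle) and PCT99.9% (time to clear 99.9% of the initial parasite population).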

For series [10], the system named is Plasmodium falciparum. Kind of series: Antimalarial activity against Plasmodium falciparum K1 infected in human erythrocytes assessed as reduction in [3H]-hypoxanthine incorporation preincubated for 24 hrs followed by [3H]-hypoxanthine addition measured after 24 hrs by scintillation counting method. Format: functional, cell-based.
Series [11] concerns Escherichia coli. As to the kind of experiment: Genotoxicity in Escherichia coli WP2uvrA assessed as number of revertants per plate at 1.5 ug/plate in absence of rat liver S9 fraction by Ames test (reference value: 45 +/- 9). Format: toxicity.
In series [12] the test system is Salmonella typhimurium. Kind of series: Genotoxicity in Salmonella typhimurium TA1535 assessed as number of revertants per plate at 1.5 ug/plate in absence of rat liver S9 fraction by Ames test (reference value: 10 +/- 3). Format: toxicity. The settings on record: salmonella enterica subsp. enterica serovar typhimurium.
For series [13], the system named is Escherichia coli. As to the kind of experiment: Genotoxicity in Escherichia coli WP2uvrA assessed as number of revertants per plate at 50 ug/plate in presence of rat liver S9 fraction by Ames test (reference value: 42 +/- 6). It counts as toxicity.
In series [14] the test system is Salmonella typhimurium. Kind of series: Genotoxicity in Salmonella typhimurium TA1537 assessed as number of revertants per plate at 150 ug/plate in absence of rat liver S9 fraction by Ames test (reference value: 19 +/- 9). The settings on record: salmonella enterica subsp. enterica serovar typhimurium. Format: toxicity.
In series [15] the test system is Salmonella typhimurium. As to the kind of experiment: Genotoxicity in Salmonella typhimurium TA100 assessed as number of revertants per plate at 1.5 ug/plate in absence of rat liver S9 fraction by Ames test (reference value: 154 +/- 9). Format: toxicity. As to conditions: salmonella enterica subsp. enterica serovar typhimurium.
Series [16] deals with Salmonella typhimurium. Kind of series: Genotoxicity in Salmonella typhimurium TA98 assessed as number of revertants per plate at 1500 ug/plate in absence of rat liver S9 fraction by Ames test (reference value: 14 +/- 6). The settings on record: salmonella enterica subsp. enterica serovar typhimurium. Format: toxicity.
The subject of series [17] is Salmonella typhimurium. As to the kind of experiment: Genotoxicity in Salmonella typhimurium TA1535 assessed as number of revertants per plate at 1500 ug/plate in absence of rat liver S9 fraction by Ames test (reference value: 10 +/- 3). Format: toxicity. As to conditions: salmonella enterica subsp. enterica serovar typhimurium.
Series [18] in a line: Oral bioavailability in Beagle dog at 5 mg/kg by HPLC/MS analysis. It counts as ADME, organism-based, Canis lupus familiaris. As to conditions: in vivo. An outline of the steps: (§4)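 Female CD-1 mice, male SD rats or beagle dogs given 5 mg/kg by iv injection or oral gavage. Formulation was PEG300/propylene glycol/water 55/25/20, pH 6. Blood samples analysed by HPLC–MS/MS; parameters include AUC0-inf extrapolated to infinity and terminal half-life.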

For series [19], the system named is Plasmodium falciparum. Kind of series: Antimalarial activity against intraerythrocytic stage of Plasmodium falciparum assessed as time required for maximal killing effect at 10 times IC50 preincubated for 24 hrs followed by [3H]-hypoxanthine addition measured after 24 hrs by scintillation counting method. Format: functional. In a few lines:
as §3

The nature of series [20]: Terminal half life in Beagle dog at 5 mg/kg, po via gavage by HPLC/MS analysis. Format: ADME, organism-based, Canis lupus familiaris. As to conditions: in vivo, read-out: beta t1/2 (converted). An outline of the steps: as §4
Series [21] relates to Rattus norvegicus. Kind of series: Genotoxicity in rat assessed as change in polychromatic erythrocytes in bone marrow at 500 mg/kg administered via oral gavage measured after 24 hrs post dose by micronucleus assay relative to control. It counts as toxicity, organism-based. As to conditions: in vivo.
Series [22] has as its system Escherichia coli. As to the kind of experiment: Genotoxicity in Escherichia coli WP2uvrA assessed as number of revertants per plate at 1.5 ug/plate in presence of rat liver S9 fraction by Ames test (reference value: 42 +/- 6). Format: toxicity.
Series [23] concerns Salmonella typhimurium. As to the kind of experiment: Genotoxicity in Salmonella typhimurium TA100 assessed as number of revertants per plate at 15 ug/plate in presence of rat liver S9 fraction by Ames test (reference value: 141 +/- 1). It counts as toxicity. As to conditions: salmonella enterica subsp. enterica serovar typhimurium.
The subject of series [24] is Salmonella typhimurium. Kind of series: Genotoxicity in Salmonella typhimurium TA1537 assessed as number of revertants per plate at 15 ug/plate in presence of rat liver S9 fraction by Ames test (reference value: 11 +/- 4). As to conditions: salmonella enterica subsp. enterica serovar typhimurium. It counts as toxicity.
Series [25] relates to Escherichia coli. Kind of series: Genotoxicity in Escherichia coli WP2uvrA assessed as number of revertants per plate at 500 ug/plate in absence of rat liver S9 fraction by Ames test (reference value: 45 +/- 9). Format: toxicity.
The test system of series [26] is Salmonella typhimurium. Kind of series: Genotoxicity in Salmonella typhimurium TA98 assessed as number of revertants per plate at 500 ug/plate in presence of rat liver S9 fraction by Ames test (reference value: 19 +/- 8). Format: toxicity. The settings on record: salmonella enterica subsp. enterica serovar typhimurium.
The subject of series [27] is Escherichia coli. As to the kind of experiment: Genotoxicity in Escherichia coli WP2uvrA assessed as number of revertants per plate at 5 ug/plate in absence of rat liver S9 fraction by Ames test (reference value: 45 +/- 9). Format: toxicity.

Structures are written as SMILES. pIC50: −log10 of the molar value.

For `CCCC1(O)CN(C(=O)c2cnc(Oc3ccc4c(c3C)B(O)OC4)cn2)C1`, in series [1], the survival at 200 mg/kg is 100%.
Turning to `Cc1c(Oc2cnc(C(=O)NCCO)cn2)ccc2c1B(O)OC2`, in series [2], the Activity entry is “Non-Toxic”.
Consider `Cc1c(Oc2cnc(C(=O)N3CC(O)(C(C)C)C3)cn2)ccc2c1B(O)OC2`, for which the survival at 100 mg/kg in series [3] was found to be 100%. In addition, the survival at 11 mg/kg in series [4] stood at 0%.
Turning to `Cc1c(Oc2cnc(C(=O)NC(C)CO)cn2)ccc2c1B(O)OC2` (stereo not drawn), the figures for the survival at 3 mg/kg in series [5] and in series [7] were 0% and 60%, respectively. The survival at 0.3 mg/kg in [6] turned out to be 100%.
For the compound `Cc1c(Oc2cnc(C(=O)N3CC(C)(O)C3)cn2)ccc2c1B(O)OC2`, the Activity in [8] was 4; in [11], 40; in series [12], 12; in series [13], 44; in [14], 15; in [15] it was 144. The Activity in series [16] was 13; in series [17] it was 7; in [21] it was -4%; in series [22], 39; in [23], 149; in series [24], 9. Further, the Activity in series [25] was determined as 55; in series [26], 18; in series [27], 35. Moreover, the T99.9% in series [9] was determined as 36 h. Besides, in series [10], the pIC50 was 7.21. Besides, the survival at 100 mg/kg in series [3] came out at 60%. Moreover, the bioavailability in [18] was determined as 127%. Besides, the Time in series [19] worked out at 0 h. In addition, the half-life in series [20] is 9.5 h.
